Experimental data from different studies.
Compare with care: the assays were run in different laboratories.
Target: Serine/threonine-protein kinase 32A (STK32A, Homo sapiens, UniProt Q8WU08)

O=C(NCC1CCOCC1)c1n[nH]cc1NC(=O)c1c(F)cccc1F
remaining binding (binding, competition with immobilised ligand; 1 µM): 88%

CNC(=O)[C@@H]1CC[C@@H](n2c(-c3ccc4cnccc4c3)nc3ccc(C(=O)NCc4cccc(C(N)=O)c4)cc32)C1
remaining binding (binding, competition with immobilised ligand; 1 µM): 100%

N#Cc1ccc(Nc2ccc3[nH]c(=O)[nH]c3c2)c(Cl)c1
remaining binding (binding, competition with immobilised ligand; 1 µM): 81%

C[C@@H]1CCN(c2nccc(-c3cnn4ncccc34)n2)C1
remaining binding (binding; 1 µM): 71%

O=C(NCCCN1CCOCC1)c1ccc(Nc2ncc(Cl)c(-c3ccc(Cl)s3)n2)cc1
remaining binding (binding, competition with immobilised ligand; 1 µM): 93%

F[C@@H]1CCN(c2nccc(-c3cnn4ncccc34)n2)C1
remaining binding (binding; 1 µM): 100%

Cc1c[nH]c2nccc(Oc3c(F)cc(Nc4cc(Cl)nc(N)n4)cc3F)c12
remaining binding (cell-free assay, competition with immobilised ligand; 0.1 µM): 86%

CCN1CCN(Cc2ccc(C(=O)Nc3ccc(C)c(Oc4ccc5c(c4)CC(=O)N5)c3)cc2C(F)(F)F)CC1
remaining binding (binding, competition with immobilised ligand; 1 µM): 100%

c1cncc(-c2cccc(Nc3nccc(NC4CCCCC4)n3)c2)c1
remaining binding (binding, competition with immobilised ligand; 10 µM): 69%

NS(=O)(=O)c1cc(NC(=O)Cc2ccccc2)ccc1Oc1cccc(Cl)c1
remaining binding (cell-free assay, competition with immobilised ligand; 1 µM): 100%

CN(CCCC(F)(F)F)c1nccc(-c2cnn3ncccc23)n1
remaining binding (binding; 1 µM): 100%

COc1ccc2c(c1)O[C@H](c1ccc(OC)c(OC)c1)C[C@@H]2NC(=O)C1(c2ccc3c(c2)OC(F)(F)O3)CC1
remaining binding (cell-free assay, competition with immobilised ligand; 1 µM): 100%

N[C@H]1CCN(c2nccc(-c3cnn4ncccc34)n2)C1
remaining binding (binding; 1 µM): 87%

FC(F)(F)Oc1cccc(-c2cnc3ccc(-c4ccncc4)nn23)c1
remaining binding (binding, competition with immobilised ligand; 5 µM): 75%

O=C(NCCCN1CCOCC1)c1ccc(Nc2nccc(-c3cc4ccccc4s3)n2)cc1
remaining binding (binding, competition with immobilised ligand; 1 µM): 100%

CN(c1nccc(-c2cnn3ncccc23)n1)C1CC1
remaining binding (binding; 1 µM): 100%

CN(c1ccnc(CNc2nc(Nc3ccc4c(c3)CC(=O)N4)ncc2C(F)(F)F)n1)S(C)(=O)=O
remaining binding (cell-free assay, competition with immobilised ligand; 1 µM): 72%

O=C(c1ccc(Nc2ncc(Cl)c(-c3cc4ccccc4s3)n2)cc1)N1CCC(N2CCCC2)CC1
remaining binding (binding, competition with immobilised ligand; 1 µM): 68%

Cc1c(NC(=O)c2cc(C(N)=O)nc3cc(F)ccc23)c(C(F)(F)F)nn1Cc1ccc(C(C)(C)C)cc1
remaining binding (cell-free assay, competition with immobilised ligand; 1 µM): 100%

COc1ccnn2ncc(-c3ccnc(N(C)C)n3)c12
remaining binding (binding; 1 µM): 74%

COc1cnc(Nc2cccc(S(N)(=O)=O)c2)nc1N1CCN(c2ccccc2)C(=O)C1
remaining binding (binding, competition with immobilised ligand; 1 µM): 98%

CNC(=O)Nc1ccc2c(c1)CC[C@@]21OC(=O)N(CC(=O)N(Cc2ccc(F)cc2)[C@@H](C)C(F)(F)F)C1=O
remaining binding (binding, competition with immobilised ligand; 1 µM): 88%
